Results as given in ChEMBL document CHEMBL5674890, “Selective inhibition of CBP/p300 HAT by A-485 results in suppression of lipogenesis and hepatic gluconeogenesis” (Cell Death Dis, 2020).
Active and inactive are the calls of the source. No cut-off for these calls is given here.

Legend:
Mus musculus [1] = organism: Mus musculus; experiment: Inhibition of glucogenesis in mouse assessed as decrease in hepatic FOXO1 protein expression measured by western blot analysis; type: functional, organism-based
Outline: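 Livers from vehicle- or treated mice (ip 20 mg·kg−1·day−1 for 7 days) homogenized in lysis buffer; FOXO1 and C/EBPα analysed by western blot.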

Adipocyte [2] = experiment: Inhibition of lipogenesis in mouse adipocytes isolated stromal vascular cells assessed as decrease in ACC protein expression measured after 24 hrs by western blot analysis; type: functional, cell-based
Mus musculus [3] = experiment: Inhibition of lipogenesis in C57BL/6 mouse supplemented with high-fat diet assessed as decrease in ChREBP mRNA expression at 20 mg/kg/day, ip administered for 1 week measured by RT-qPCR assay; type: functional, organism-based; conditions: time 1.0 weeks
Outline: (§1)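 Male C57BL/6 mice were fed high-fat diet for 14 weeks from 5 weeks of age, then injected ip with 20 mg·kg−1·day−1 for 7 days or given vehicle. Epididymal and inguinal WAT were weighed, examined by H&E, and analysed. Transcripts were measured by Trizol/SYBR Green RT-qPCR; proteins by western blot. n = 5–9; mean ± SEM.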

Mus musculus [4] = experiment: Anti-obesity activity in 6 hrs fasted C57BL/6 mouse supplemented with normal chow diet assessed as effect on fasting blood glucose at 20 mg/kg/day, ip administered for 1 week; type: functional, organism-based; conditions: time 1.0 weeks
Outline: (§2)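 8-week-old male C57BL/6 mice on normal chow, ip 20 mg·kg−1·day−1 for 7 days. Blood glucose measured randomly fed or after 6 h or 16 h fasting, as the line states. Mean ± SEM, n = 5–9.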

Mus musculus [5] = experiment: Anti-obesity activity in 16 hrs fasted C57BL/6 mouse supplemented with normal chow diet assessed as decrease in fasting blood glucose at 20 mg/kg/day, ip administered for 1 week; type: functional, organism-based; conditions: time 1.0 weeks; outline: as §2
Adipocyte [6] = experiment: Inhibition of lipogenesis in mouse adipocytes isolated stromal vascular cells assessed as decrease in PPARgamma mRNA expression measured after 24 hrs by RT-qPCR assay; type: functional, cell-based
Outline: (§3)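 Stromal vascular cells from inguinal WAT of C57BL/6 mice, grown in DMEM/F12 + 10% FBS at 37 °C, 10% CO2. At confluence, induced 48 h with 5 μg/ml insulin, 1 μM dexamethasone, 0.5 mM isobutylmethylxanthine, then 6 days in 5 μg/ml insulin; fully differentiated day 8. Mature adipocytes exposed to inhibitor 24 h. Total RNA by Trizol, SYBR Green RT-qPCR; protein by western blot.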

Mus musculus [7] = experiment: Inhibition of lipogenesis in C57BL/6 mouse supplemented with normal chow diet assessed as decrease in FABP4 mRNA expression at 20 mg/kg/day, ip administered for 1 week measured measured by RT-qPCR assay; type: functional, organism-based; conditions: time 1.0 weeks
Outline: (§4)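 Eight-week-old male C57BL/6 mice on normal chow were given 20 mg·kg−1·day−1 ip daily for 7 days or vehicle. Epididymal WAT was collected. Lipogenic, adipogenic and fatty-acid-oxidation transcripts were quantified by Trizol extraction and SYBR Green RT-qPCR. FAS, ACC, PPARγ and C/EBPα protein were assessed by western blot. n = 5–9; mean ± SEM.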

Mus musculus [8] = experiment: Anti-obesity activity in C57BL/6 mouse supplemented with normal chow diet assessed as decrease in hepatic G6Pc mRNA expression at 20 mg/kg/day, ip administered for 1 week measured a by RT-qPCR assay; type: functional, organism-based; conditions: time 1.0 weeks
Outline: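 Liver G6Pc mRNA in 8-week-old normal-chow male C57BL/6 mice after 7 days ip at 20 mg·kg−1·day−1. Trizol RNA extraction, SYBR Green RT-qPCR. Mean ± SEM, n = 5–9.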

Mus musculus [9] = experiment: Inhibition of lipogenesis in C57BL/6 mouse supplemented with normal chow diet assessed as decrease in FASN mRNA expression at 20 mg/kg/day, ip administered for 1 week measured by RT-qPCR assay; type: functional, organism-based; conditions: time 1.0 weeks; outline: as §4
Adipocyte [10] = experiment: Inhibition of lipogenesis in mouse adipocytes isolated stromal vascular cells assessed as decrease in FAS protein expression measured after 24 hrs by western blot analysis; type: functional, cell-based
Hepatocyte [11] = experiment: Inhibition of glucogenesis in mouse primary hepatocytes stimulated with 100 uM 8-Br-cAMP assessed as decrease in FBP mRNA expression at 3 uM measured after 8 hrs by RT-qPCR assay
Adipocyte [12] = experiment: Inhibition of lipogenesis in mouse adipocytes isolated stromal vascular cells assessed as decrease in DGAT2 mRNA expression measured after 24 hrs by RT-qPCR assay; type: functional, cell-based; outline: as §3
Adipocyte [13] = experiment: Inhibition of lipogenesis in mouse adipocytes isolated stromal vascular cells assessed as decrease in LPL mRNA expression measured after 24 hrs by RT-qPCR assay; type: functional, cell-based; outline: as §3
Hepatocyte [14] = experiment: Inhibition of glucogenesis in mouse primary hepatocytes stimulated with 100 uM 8-Br-cAMP assessed as effect on PGC1alpha mRNA expression at 3 uM measured after 8 hrs by RT-qPCR assay; type: functional, cell-based
Outline: (§5)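 Primary mouse hepatocytes treated with 3 μM compound and 100 μM 8-Br-cAMP for 8 h. Trizol RNA, SYBR Green RT-qPCR of the named transcript. Mean ± SEM, three independent experiments.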

[15] = biological target: CREB-binding protein/Histone acetyltransferase p300 (Homo sapiens) (UniProt Q09472+Q92793); experiment: Inhibition of CBP/p300 in human HepG2 cells stimulated with 100 uM 8-Br-cAMP assessed as induction of FOXO1 deacetylation at 3 uM measured after 6 hrs; type: cell-based
Outline: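 HepG2 cells given 3 μM compound and 100 μM 8-Br-cAMP for 6 h. Endogenous FOXO1 immunoprecipitated and its acetylation detected by immunoblot.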

Mus musculus [16] = experiment: Anti-obesity activity in C57BL/6 mouse supplemented with normal chow diet assessed as decrease in total fat mass at 20 mg/kg/day, ip administered for 1 week measured by EchoMRI live analysis; type: functional; parameters: scale not given: the % may be the effect or the level left; conditions: time 1 weeks
Outline: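 Normal-chow male C57BL/6 mice, 8 weeks old, ip 20 mg·kg−1·day−1 daily for 7 days. Total lean and fat mass measured in live animals by EchoMRI. Mean ± SEM, n = 5–9.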

Mus musculus [17] = experiment: Inhibition of lipogenesis in C57BL/6 mouse supplemented with normal chow diet assessed as decrease in LPL mRNA expression at 20 mg/kg/day, ip administered for 1 week measured measured by RT-qPCR assay; type: functional, organism-based; conditions: time 1.0 weeks; outline: as §4
Hepatocyte [18] = experiment: Inhibition of glucogenesis in mouse primary hepatocytes stimulated with 100 uM 8-Br-cAMP assessed as decrease in C/EBPalpha mRNA expression at 3 uM measured after 8 hrs by RT-qPCR assay; type: functional, cell-based; outline: as §5
Mus musculus [19] = experiment: Inhibition of lipogenesis in C57BL/6 mouse supplemented with high-fat diet assessed as decrease in LPL mRNA expression at 20 mg/kg/day, ip administered for 1 week measured measured by RT-qPCR assay; type: functional, organism-based; conditions: time 1.0 weeks; outline: as §1
Mus musculus [20] = experiment: Anti-obesity activity in 16 hrs fasted C57BL/6 mouse supplemented with normal chow diet assessed as decrease in blood glucose level at 20 mg/kg/day, ip administered for 1 week measured after 15 to 30 mins by pyruvate tolerance test; type: functional, organism-based; conditions: time 1.0 weeks
Outline: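 Normal-chow male C57BL/6 mice (8 weeks old) dosed ip at 20 mg·kg−1·day−1 for 7 days. Pyruvate tolerance test: 16 h fast, then pyruvate 2 g/kg body weight ip, blood glucose followed over time. Mean ± SEM, n = 5–9.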

Chain of CREB-binding protein/Histone acetyltransferase p300 (Homo sapiens) (Q09472 whole entry, looked up): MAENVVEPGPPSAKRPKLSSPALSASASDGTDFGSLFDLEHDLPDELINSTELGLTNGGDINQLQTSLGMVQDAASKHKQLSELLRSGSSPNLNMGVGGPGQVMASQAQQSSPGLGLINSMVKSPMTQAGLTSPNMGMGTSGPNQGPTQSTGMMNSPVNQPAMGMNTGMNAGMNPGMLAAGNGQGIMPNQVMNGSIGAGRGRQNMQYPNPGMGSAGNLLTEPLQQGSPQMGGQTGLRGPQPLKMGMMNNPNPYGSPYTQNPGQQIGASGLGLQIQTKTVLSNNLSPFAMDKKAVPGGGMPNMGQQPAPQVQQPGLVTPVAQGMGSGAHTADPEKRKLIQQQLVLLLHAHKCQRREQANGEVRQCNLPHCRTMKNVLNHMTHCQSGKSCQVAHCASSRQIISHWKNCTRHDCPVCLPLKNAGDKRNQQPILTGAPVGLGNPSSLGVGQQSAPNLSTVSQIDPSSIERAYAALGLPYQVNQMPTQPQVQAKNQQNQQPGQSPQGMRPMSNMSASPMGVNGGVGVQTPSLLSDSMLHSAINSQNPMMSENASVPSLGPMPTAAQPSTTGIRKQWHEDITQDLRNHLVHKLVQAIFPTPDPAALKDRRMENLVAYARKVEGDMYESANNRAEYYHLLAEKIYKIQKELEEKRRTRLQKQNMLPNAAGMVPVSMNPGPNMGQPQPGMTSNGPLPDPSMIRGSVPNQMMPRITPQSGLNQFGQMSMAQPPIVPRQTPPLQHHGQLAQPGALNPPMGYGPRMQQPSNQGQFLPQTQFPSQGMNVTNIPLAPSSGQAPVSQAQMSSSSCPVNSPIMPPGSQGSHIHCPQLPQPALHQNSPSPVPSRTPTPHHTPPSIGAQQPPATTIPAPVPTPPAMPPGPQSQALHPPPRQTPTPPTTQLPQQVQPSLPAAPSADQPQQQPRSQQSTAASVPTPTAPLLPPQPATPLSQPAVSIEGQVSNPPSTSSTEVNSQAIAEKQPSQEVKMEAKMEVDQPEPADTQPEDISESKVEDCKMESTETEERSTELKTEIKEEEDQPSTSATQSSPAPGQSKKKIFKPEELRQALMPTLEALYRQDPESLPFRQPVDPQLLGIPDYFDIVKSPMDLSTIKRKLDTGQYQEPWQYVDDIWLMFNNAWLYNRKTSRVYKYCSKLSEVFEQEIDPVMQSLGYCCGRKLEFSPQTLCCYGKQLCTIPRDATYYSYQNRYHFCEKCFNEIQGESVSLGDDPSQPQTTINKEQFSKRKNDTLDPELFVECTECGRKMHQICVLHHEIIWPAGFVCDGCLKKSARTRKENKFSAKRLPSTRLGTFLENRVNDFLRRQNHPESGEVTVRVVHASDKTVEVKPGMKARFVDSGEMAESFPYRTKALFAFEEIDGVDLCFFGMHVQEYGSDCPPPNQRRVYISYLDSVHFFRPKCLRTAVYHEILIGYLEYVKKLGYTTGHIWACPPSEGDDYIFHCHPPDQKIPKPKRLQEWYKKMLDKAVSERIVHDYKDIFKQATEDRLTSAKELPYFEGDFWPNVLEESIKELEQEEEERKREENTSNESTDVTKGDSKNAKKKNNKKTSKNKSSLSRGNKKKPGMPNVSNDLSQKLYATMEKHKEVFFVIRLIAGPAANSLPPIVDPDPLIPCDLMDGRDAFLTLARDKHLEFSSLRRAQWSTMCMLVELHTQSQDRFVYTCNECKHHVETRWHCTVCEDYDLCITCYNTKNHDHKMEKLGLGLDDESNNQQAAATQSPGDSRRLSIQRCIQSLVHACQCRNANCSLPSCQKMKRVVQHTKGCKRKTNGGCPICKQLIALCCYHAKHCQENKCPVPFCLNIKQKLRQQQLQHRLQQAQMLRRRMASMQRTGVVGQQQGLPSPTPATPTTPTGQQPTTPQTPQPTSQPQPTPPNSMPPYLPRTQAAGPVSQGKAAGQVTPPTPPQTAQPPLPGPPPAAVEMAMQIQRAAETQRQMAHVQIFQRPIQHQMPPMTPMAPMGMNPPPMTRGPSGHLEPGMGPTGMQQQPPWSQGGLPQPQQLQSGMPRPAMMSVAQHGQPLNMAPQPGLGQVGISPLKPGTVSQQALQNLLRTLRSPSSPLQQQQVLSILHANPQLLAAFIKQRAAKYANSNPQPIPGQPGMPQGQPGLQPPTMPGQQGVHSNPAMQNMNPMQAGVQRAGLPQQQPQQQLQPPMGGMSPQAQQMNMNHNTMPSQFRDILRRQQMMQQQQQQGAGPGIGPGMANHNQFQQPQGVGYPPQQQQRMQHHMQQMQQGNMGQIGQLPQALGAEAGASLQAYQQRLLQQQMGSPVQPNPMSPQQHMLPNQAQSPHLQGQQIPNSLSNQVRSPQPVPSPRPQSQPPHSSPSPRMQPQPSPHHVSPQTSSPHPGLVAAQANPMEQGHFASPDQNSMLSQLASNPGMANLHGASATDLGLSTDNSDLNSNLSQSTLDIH
Chain of CREB-binding protein/Histone acetyltransferase p300 (Homo sapiens) (Q92793 whole entry, looked up): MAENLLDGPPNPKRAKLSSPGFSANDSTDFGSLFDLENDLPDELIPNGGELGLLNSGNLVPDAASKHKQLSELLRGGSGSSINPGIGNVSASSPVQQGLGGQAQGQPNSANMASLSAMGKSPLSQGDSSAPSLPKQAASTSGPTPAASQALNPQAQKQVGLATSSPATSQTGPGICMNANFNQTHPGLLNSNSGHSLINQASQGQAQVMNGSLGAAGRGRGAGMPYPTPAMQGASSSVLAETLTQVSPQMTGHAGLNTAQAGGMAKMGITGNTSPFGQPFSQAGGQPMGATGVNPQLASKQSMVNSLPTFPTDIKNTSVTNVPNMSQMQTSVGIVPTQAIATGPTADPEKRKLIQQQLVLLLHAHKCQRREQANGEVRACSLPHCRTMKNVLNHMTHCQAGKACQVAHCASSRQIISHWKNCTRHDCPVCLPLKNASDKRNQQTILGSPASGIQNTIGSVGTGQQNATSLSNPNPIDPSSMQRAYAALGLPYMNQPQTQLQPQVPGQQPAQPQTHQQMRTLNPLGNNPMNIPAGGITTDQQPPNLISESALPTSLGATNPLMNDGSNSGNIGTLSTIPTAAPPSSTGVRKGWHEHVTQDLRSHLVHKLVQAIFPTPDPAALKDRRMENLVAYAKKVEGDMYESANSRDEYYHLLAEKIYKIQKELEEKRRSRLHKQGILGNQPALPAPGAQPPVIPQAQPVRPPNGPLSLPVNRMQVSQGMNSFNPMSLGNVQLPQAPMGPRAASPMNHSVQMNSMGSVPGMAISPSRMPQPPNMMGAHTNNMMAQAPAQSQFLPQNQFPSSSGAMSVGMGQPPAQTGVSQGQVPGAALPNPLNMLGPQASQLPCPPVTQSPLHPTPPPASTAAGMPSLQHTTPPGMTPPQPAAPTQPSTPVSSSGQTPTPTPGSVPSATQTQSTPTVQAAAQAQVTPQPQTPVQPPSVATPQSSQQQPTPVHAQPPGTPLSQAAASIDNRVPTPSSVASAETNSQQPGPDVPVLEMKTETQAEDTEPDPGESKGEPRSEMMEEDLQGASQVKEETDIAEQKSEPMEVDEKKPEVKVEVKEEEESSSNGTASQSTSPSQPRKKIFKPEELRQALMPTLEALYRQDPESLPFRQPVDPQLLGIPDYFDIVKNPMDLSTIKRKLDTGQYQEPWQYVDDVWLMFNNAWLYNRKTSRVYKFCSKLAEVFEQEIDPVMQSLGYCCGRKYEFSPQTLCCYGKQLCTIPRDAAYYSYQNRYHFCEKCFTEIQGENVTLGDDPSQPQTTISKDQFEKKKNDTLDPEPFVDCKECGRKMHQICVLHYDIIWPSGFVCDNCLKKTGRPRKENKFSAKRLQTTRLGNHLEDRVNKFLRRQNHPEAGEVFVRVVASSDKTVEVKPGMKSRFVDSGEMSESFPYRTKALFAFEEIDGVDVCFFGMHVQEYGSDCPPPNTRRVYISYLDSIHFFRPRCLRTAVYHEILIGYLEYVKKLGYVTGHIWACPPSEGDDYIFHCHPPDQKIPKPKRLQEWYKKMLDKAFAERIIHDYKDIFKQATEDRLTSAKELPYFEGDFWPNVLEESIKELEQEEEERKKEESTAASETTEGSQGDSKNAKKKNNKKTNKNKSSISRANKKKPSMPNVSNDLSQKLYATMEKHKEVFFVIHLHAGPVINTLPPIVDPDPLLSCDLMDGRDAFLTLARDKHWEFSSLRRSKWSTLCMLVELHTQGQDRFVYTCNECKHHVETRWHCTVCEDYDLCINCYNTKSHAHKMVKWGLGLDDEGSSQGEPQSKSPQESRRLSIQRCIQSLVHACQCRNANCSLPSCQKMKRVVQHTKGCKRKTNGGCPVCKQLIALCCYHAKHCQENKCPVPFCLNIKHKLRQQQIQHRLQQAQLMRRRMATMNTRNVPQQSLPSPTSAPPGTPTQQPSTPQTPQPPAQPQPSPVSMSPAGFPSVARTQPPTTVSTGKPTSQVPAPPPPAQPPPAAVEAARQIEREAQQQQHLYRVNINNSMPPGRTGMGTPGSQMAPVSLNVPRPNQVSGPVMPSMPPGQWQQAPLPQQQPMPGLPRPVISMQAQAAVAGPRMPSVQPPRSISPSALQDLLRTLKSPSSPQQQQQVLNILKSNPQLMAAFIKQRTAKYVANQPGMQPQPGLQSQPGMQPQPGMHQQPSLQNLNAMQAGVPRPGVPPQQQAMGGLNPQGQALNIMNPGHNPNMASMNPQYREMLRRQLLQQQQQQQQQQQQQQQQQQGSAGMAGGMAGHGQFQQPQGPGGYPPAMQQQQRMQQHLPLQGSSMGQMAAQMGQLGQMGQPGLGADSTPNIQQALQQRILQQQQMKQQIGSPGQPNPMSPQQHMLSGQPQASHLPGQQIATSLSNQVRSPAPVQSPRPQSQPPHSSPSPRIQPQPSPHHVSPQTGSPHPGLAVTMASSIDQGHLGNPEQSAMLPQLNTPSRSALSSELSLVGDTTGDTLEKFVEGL

Q: Which inhibition (Mus musculus [1]) does the source give for `CNC(=O)Nc1ccc2c(c1)CCS21OC(=O)N(CC(=O)N(Cc2ccc(F)cc2)[C@@H](C)C(F)(F)F)C1=O` (stereo not given in full) here?
A: Active

Q: And the inhibition (Adipocyte [2])?
A: Active

Q: And the inhibition (Mus musculus [3])?
A: Active

Q: And the Activity (Mus musculus [4])?
A: inactive

Q: And the Activity (Mus musculus [5])?
A: Active

Q: What about the inhibition (Adipocyte [6]) of the same molecule?
A: Active

Q: And the inhibition (Mus musculus [7])?
A: Active

Q: And the Activity (Mus musculus [8])?
A: Active

Q: And the inhibition (Mus musculus [9])?
A: Active

Q: And the inhibition (Adipocyte [10])?
A: Active

Q: And the inhibition (Hepatocyte [11])?
A: Active

Q: And the inhibition (Adipocyte [12])?
A: Active

Q: What about the inhibition (Adipocyte [13]) of the same molecule?
A: Active

Q: And the inhibition (Hepatocyte [14])?
A: inactive

Q: And the inhibition [15]?
A: Active

Q: And the Activity (Mus musculus [16])?
A: ~14%

Q: And the inhibition (Mus musculus [17])?
A: Active

Q: What about the inhibition (Hepatocyte [18]) of the same molecule?
A: Active

Q: What about the inhibition (Mus musculus [19]) of the same molecule?
A: Active

Q: And the Activity (Mus musculus [20])?
A: Active
